Article PMC6287304 (Antiviral Chemistry & Chemotherapy, 2018)
Read-outs that look alike come from different tables or passages of the source.

Key:
HCMV DNA pol = biological target: T1, HCMV DNA pol (Human cytomegalovirus, UniProt P08546); assay: DNA polymerase inhibition, HCMV DNA pol; type: biochemical; details: IC50 HCMV DNA pol dGTP, calf thymus DNA, radiolabeled [3H]dGTP
T1 sequence (P08546 1-1242): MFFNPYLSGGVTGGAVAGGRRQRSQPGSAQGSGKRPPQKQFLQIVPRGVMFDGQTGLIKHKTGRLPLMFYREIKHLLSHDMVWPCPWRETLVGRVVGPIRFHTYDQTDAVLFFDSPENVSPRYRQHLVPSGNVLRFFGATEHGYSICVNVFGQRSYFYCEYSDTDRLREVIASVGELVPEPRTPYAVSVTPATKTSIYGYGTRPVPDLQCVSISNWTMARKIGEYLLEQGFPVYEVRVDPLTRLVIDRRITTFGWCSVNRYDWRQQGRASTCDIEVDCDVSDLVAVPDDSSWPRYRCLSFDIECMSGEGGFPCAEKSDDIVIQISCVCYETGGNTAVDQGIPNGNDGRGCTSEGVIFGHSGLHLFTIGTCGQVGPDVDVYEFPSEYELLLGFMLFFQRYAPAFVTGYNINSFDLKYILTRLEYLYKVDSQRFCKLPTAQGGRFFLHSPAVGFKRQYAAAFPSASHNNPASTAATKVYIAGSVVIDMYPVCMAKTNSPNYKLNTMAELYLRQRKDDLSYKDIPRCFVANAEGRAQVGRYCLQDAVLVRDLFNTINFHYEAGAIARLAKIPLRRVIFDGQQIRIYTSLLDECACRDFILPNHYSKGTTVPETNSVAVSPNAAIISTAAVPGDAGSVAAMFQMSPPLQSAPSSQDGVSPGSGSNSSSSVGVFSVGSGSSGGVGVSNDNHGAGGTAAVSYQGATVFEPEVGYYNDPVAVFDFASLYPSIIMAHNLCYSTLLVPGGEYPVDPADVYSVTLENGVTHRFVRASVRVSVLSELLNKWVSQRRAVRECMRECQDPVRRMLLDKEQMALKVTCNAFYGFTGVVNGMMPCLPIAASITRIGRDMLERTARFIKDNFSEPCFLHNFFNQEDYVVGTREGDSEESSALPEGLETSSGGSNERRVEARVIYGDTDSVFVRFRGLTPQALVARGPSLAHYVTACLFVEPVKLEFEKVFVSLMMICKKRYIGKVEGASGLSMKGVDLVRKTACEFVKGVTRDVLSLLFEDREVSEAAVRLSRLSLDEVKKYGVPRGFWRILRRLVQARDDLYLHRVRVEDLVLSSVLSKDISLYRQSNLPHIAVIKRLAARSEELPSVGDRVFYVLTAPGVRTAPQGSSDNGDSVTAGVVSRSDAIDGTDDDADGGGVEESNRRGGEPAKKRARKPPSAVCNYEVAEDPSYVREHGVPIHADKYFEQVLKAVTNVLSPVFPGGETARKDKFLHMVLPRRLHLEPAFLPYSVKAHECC
Outline: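 Recombinant or source enzyme not specified. HCMV DNA polymerase reaction uses activated calf thymus DNA as template/primer, 100 uM of each of three unlabeled dNTPs, and 0.5 uM rate-limiting tritium-labeled dNTP ([3H]dGTP or [3H]dTTP, as competitive substrate). The diphosphate form of the test compound is added in serial dilutions, up to 100 uM.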

herpesviruses = assay: organism not typed; type: cell-based; details: for EC50: HEL
Vaccinia virus = assay: microbe, parasite or virus in culture; type: cell-based; details: for EC50: read-out: Antiviral activity EC50 Vaccinia virus
HEL cells [1] = assay: Cytotoxicity, alteration of cell morphology; type: cell-based, human
HSV = assay: Antiviral activity against HSV; type: cell-based, herpes simplex virus; details: HEL
[2] = Cytostatic activity, inhibition of cell growth; type: cell-based, human; details: human, HEL cells, Cytotoxicity Cell growth (CC50), Table 3
HSV-2 = assay: Virus-induced cytopathicity, HSV-2; type: cell-based, herpes simplex virus type 2; details: read-out: Antiviral activity EC50 HSV-2
HSV-1 TK– = assay: Virus-induced cytopathicity, TK– HSV-1 KOS ACVr in HEL cells; type: cell-based, herpes simplex virus type 1; details: read-out: Antiviral activity EC50 HSV-1 TK–
TK– VZV 07-1 strain = type: cell-based, varicella-zoster virus
HCMV Davis strain = assay: Virus-induced cytopathic effect, HCMV Davis strain in HEL cells; type: cell-based, human cytomegalovirus
HSV-1 mutant viruses = type: cell-based, herpes simplex virus type 1; details: Figure 2
Outline: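 HSV-1 TK and DNA polymerase mutants were derived from the reference KOS strain and tested by CPE reduction. Confluent HEL cultures in 96-well plates were infected and incubated with varying test compound concentrations. Cytopathicity was scored once it was complete in untreated infected controls. […] Fold-resistance is EC50 mutant divided by EC50 wild-type KOS. Reference antiherpetic drugs were run alongside.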

TK+ VZV OKA strain = type: cell-based, varicella-zoster virus
HCMV AD-169 strain = assay: Virus-induced cytopathic effect, HCMV AD-169 strain in HEL cells; type: cell-based, human cytomegalovirus
HSV-1 = assay: Virus-induced cytopathicity, HSV-1; type: cell-based, herpes simplex virus type 1; details: read-out: Antiviral activity EC50 HSV-1; Table 4; HEL cells
HEL cells [3] = assay: Cytostatic activity, inhibition of cell growth; type: cell-based, human
[4] = read-out: EC50 against VZV, HCMV, HSV-1, HSV-2, and Vaccinia virus (range)
[5] = read-out: EC50 values, replication of HSV-1, HSV-2 and TK-HSV-1 (range)

With `Nc1nc2c(ncn2COCCOP(=O)(O)OP(=O)(O)OP(=O)(O)O)c(=O)[nH]1` [ACV-TP, acyclovir triphosphate] the IC50 (HCMV DNA pol) was 0.77 ± 0.04 µM.
In the case of `O=c1[nH]c(=O)c2ncn(CC(CO)OCP(=O)(O)O)c2[nH]1` (racemic) [Compound 5, (RS)-(((1–(2,6-Dioxo-1,2,3,6-tetrahydro-9H-purin-9-yl)-3-hydroxypropan-2-yl)oxy)methyl)phosphonic acid], the “anti-herpesvirus activity (in words)” value (herpesviruses) is reported as “able to inhibit the replication of herpesviruses”, the EC50 (herpesviruses; [4]) is reported as 17 to 43 µM and the EC50 (Vaccinia virus; Orthopoxvirus vaccinia, HEL) is reported as 39 ± 27 µM. The “Cytotoxicity Cell morphology (MCC)” value (HEL cells [1]; Table 1) was ≥300 μM, the “Cytotoxicity Cell morphology (MCC)” value (HEL cells [1]; Table 2) was >100 μM and the EC50 (HSV; [5]) was 16 to 39 µM.
With `O=c1[nH]c(=O)c2ncn(C[C@H](CF)OCP(=O)(O)O)c2[nH]1` [Compound 7, (R)-(((1–(2,6-Dioxo-1,2,3,6-tetrahydro-9H-purin-9-yl)-3-fluoropropan-2-yl)oxy)methyl)phosphonic acid] the EC50 (Vaccinia virus; Orthopoxvirus vaccinia, HEL) was > 313 µM and the “Cytotoxicity Cell morphology (MCC)” value (HEL cells [1]; Table 1) was >313 μM.
In the case of `Nc1nc(O)c2ncn(COC(CO)CO)c2n1` [Ganciclovir, ganciclovir, reference compound], the EC50 (Vaccinia virus; Orthopoxvirus vaccinia, HEL) is reported as > 100 µM, the CC50 at 3 days [2] is reported as ≥ 317 µM and the “Cytotoxicity Cell morphology (MCC)” value (HEL cells [1]; Table 2) is reported as >100 μM.
Molecule `O=c1[nH]c(=O)n([C@H]2C[C@H](O)[C@@H](CO)O2)cc1/C=C/Br` [Brivudin, brivudin, reference compound] has an EC50 (HSV-2; Human alphaherpesvirus 2, HEL) of 112 ± 37 µM, an EC50 (HSV-1 TK–) of 50 µM and a CC50 at 3 days [2] of 168 ± 41 µM. The “Cytotoxicity Cell morphology (MCC)” value (HEL cells [1]; Table 1) was >300 μM, the “Cytotoxicity Cell morphology (MCC)” value (HEL cells [1]; Table 2) was >250 μM and the “Cytotoxicity Cell morphology (MCC)” value (HEL cells [1]; Table 3) was ≥300 μM.
With `Nc1ccn(C[C@@H](CO)OCP(=O)(O)O)c(=O)n1` [Cidofovir, cidofovir] the CC50 at 3 days [2] was 170 ± 61 µM.
In the case of `O=c1[nH]c(=O)c2ncn(C[C@@H](CO)OCP(=O)(O)O)c2[nH]1` [Compound 6, (S)-(((1–(2,6-Dioxo-1,2,3,6-tetrahydro-9H-purin-9-yl)-3-hydroxypropan-2-yl)oxy)methyl) phosphonic acid], the “anti-herpesvirus activity (in words)” value (herpesviruses) is reported as “able to inhibit the replication of herpesviruses”, the EC50 (herpesviruses; [4]) is reported as 17 to 43 µM and the EC50 (Vaccinia virus; Orthopoxvirus vaccinia, HEL) is reported as 39 ± 27 µM. The “Cytotoxicity Cell morphology (MCC)” value (HEL cells [1]; Table 1) was >300 μM, the “Cytotoxicity Cell morphology (MCC)” value (HEL cells [1]; Table 2) was >100 μM and the EC50 (HSV; [5]) was 16 to 39 µM.
With `O=c1nc(NC2CC2)c2ncn(CCOCP(=O)(O)O)c2[nH]1` [Compound 17, ((2–(6-(Cyclopropylamino)-2-oxo-2,3-dihydro-9H-purin-9-yl)ethoxy)methyl)phosphonic acid] the “activity in all assays (in words)” value (herpesviruses) was “completely inactive in all assays”, the EC50 (Vaccinia virus; Orthopoxvirus vaccinia, HEL) was > 100 µM and the “Cytotoxicity Cell morphology (MCC)” value (HEL cells [1]; Table 3) was >100 μM.
With `C[C@H](Cn1cnc2c(=O)[nH]c(=O)[nH]c21)OCP(=O)(O)O` [Compound 9, (R)-(((1–(2,6-Dioxo-1,2,3,6-tetrahydro-9H-purin-9-yl)propan-2-yl)oxy)methyl)phosphonic acid] the EC50 (Vaccinia virus; Orthopoxvirus vaccinia, HEL) was > 100 µM and the “Cytotoxicity Cell morphology (MCC)” value (HEL cells [1]; Table 1) was >100 μM.
With `O=c1[nH]c(=O)c2ncn(CCOCP(=O)(O)O)c2[nH]1` [Compound 4, ((2–(2,6-Dioxo-1,2,3,6-tetrahydro-9H-purin-9-yl)ethoxy)methyl)phosphonic acid] the “anti-herpesvirus activity (in words)” value (herpesviruses) was “able to inhibit the replication of herpesviruses”, the EC50 (herpesviruses; read-out: EC50 values against VZV, HCMV, HSV-1, and HSV-2 (range)) was 2.6 to 25.6 µM and the “selectivity index (ratio CC50/EC50)” value (TK– VZV 07-1 strain) was 24. The “selectivity index (ratio CC50/EC50)” value (HCMV Davis strain) was 13, the “Antiviral activity EC50 Vaccinia virus” value (Vaccinia virus) was “lacked activity” and the EC50 (Vaccinia virus; Orthopoxvirus vaccinia, HEL) was > 345 µM. The “change of EC50 for DNA polymerase mutant viruses” value (HSV-1 mutant viruses; HSV-1 DNA polymerase mutants, same magnitude as adefovir) was “increase in the EC50”, the “activity against viruses bearing mutations in the viral TK” value (HSV-1 mutant viruses; HSV-1 TK mutants) was “remained active” and the “selectivity index (ratio CC50/EC50)” value (TK+ VZV OKA strain) was 42. For the same molecule, the “selectivity index (ratio CC50/EC50)” value (HCMV AD-169 strain) was 11, the “Cytotoxicity Cell morphology (MCC)” value (HEL cells [1]; Table 1) was >345 μM and the EC50 (HSV; [5]) was 16 to 39 µM.
With `Nc1nc2c(ncn2COCCO)c(=O)[nH]1` [Acyclovir, acyclovir, reference compound] the EC50 (Vaccinia virus; Orthopoxvirus vaccinia, HEL) was > 250 µM and the “Cytotoxicity Cell morphology (MCC)” value (HEL cells [1]; Table 2) was >250 μM.
With `O=c1[nH]c(=O)c2ncn(C[C@@H](CF)OCP(=O)(O)O)c2[nH]1` [Compound 8, (S)-(((1–(2,6-Dioxo-1,2,3,6-tetrahydro-9H-purin-9-yl)-3-fluoropropan-2-yl)oxy)methyl)phosphonic acid] the EC50 (Vaccinia virus; Orthopoxvirus vaccinia, HEL) was > 329 µM and the “Cytotoxicity Cell morphology (MCC)” value (HEL cells [1]; Table 1) was >329 μM.
With “4,4,5,5,6,6,7,7,8,8,9,9,10,10,11,11,11-Heptadecafluoroundecyl hydrogen ((2–(2,6-dioxo-1,2,3,6-tetrahydro-9H-purin-9-yl)ethoxy)methyl)phosphonate [Compound 19]” the “anti-herpesvirus activity (in words)” value (herpesviruses) was “did not display any potent anti-herpesvirus activity”, the EC50 (HSV-2; Table 4, HEL cells) was > 100 µM and the EC50 (Vaccinia virus) was > 100 µM. The EC50 (HSV-1 TK–; Table 4, HEL cells) was > 100 µM, the “Cytotoxicity Cell morphology (MCC)” value (HEL cells [1]; Table 3) was ≥100 μM and the “Cytotoxicity Cell morphology (MCC)” value (HEL cells [1]; Table 4) was >100 μM. For the same molecule, the EC50 (HSV-1) was > 100 µM.
With `CCCCCCCCCCCCCCCCOCCCOP(=O)(O)COCCn1cnc2c(=O)[nH]c(=O)[nH]c21` [Compound 18, 3-(Hexadecyloxy)propyl hydrogen ((2–(2,6-dioxo-1,2,3,6-tetrahydro-9H-purin-9-yl)ethoxy)methyl)phosphonate] the EC50 (Vaccinia virus; Orthopoxvirus vaccinia, HEL) was > 100 µM, the “increase in cytostatic activity versus parent compound 4” value (HEL cells [3]) was 11 fold and the “Cytotoxicity Cell morphology (MCC)” value (HEL cells [1]; Table 3) was 100 μM. The “Cytotoxicity Cell morphology (MCC)” value (HEL cells [1]; Table 4) was >100 μM and the EC50 (HSV; read-out: EC50 values against HSV-1 and HSV-2 (range)) was 1.8 to 4 µM.
